Source: PMC5087331 (Journal of Medicinal Chemistry, 2016)

Assays:
[1] = system: clinical E. coli strain UTI89; test: Hemagglutination inhibition; type: cell-based, Escherichia coli
UTI89KAN (UPEC) [2] = test: Treatment of chronic urinary tract infection in mice; type: in vivo, C3H/HeN female mice; conditions: chronic UTI
Method in brief: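 Female C3H/HeN mice were infected transurethrally with 1–2 × 10^8 UTI89KAN. Urine titers were taken on day 12, and mice with ≥10^5 were counted as chronic. At 2 weeks they received oral test compound (25 or 50 mg/kg) in 100 μL 10% cyclodextrin. Bladders were harvested at set times after dosing and plated on kanamycin LB. Geometric means; Mann–Whitney versus vehicle or 0 h.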

UTI89KAN (UPEC) [3] = test: Prophylactic treatment of acute urinary tract infection in mice; type: in vivo, C3H/HeN female mice; conditions: 25 mg/kg PO 30 min prior to UPEC infection, bacterial titers 6 h postinfection
Method in brief: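 6–8-week female C3H/HeN mice were dosed orally with 25 mg/kg test compound in 10% cyclodextrin. After 30 min they were inoculated transurethrally under isoflurane with 1–2 × 10^7 UTI89KAN (grown 2 × 24 h static in LB, 37 °C; washed, in PBS). At 6 h, bladders were homogenised and plated on LB + 50 μg/mL kanamycin. Geometric means from ≥2 experiments; Mann–Whitney versus vehicle.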

[4] = biological target: FimH lectin domain (FimHL) (Escherichia coli, UniProt P08191); test: Differential scanning fluorimetry; type: binding; conditions: isothermal shift melting point assay
Method in brief: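 FimH lectin domain (FimHL) at 10 μM, heated with or without 100 μM mannoside. Melting temperature measured by differential scanning fluorimetry. Value is the shift in melting temperature relative to protein without mannoside.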

[5] = 25 mg/kg oral, 12 h post treatment

Sequence of FimH lectin domain (FimHL) (P08191 22-179): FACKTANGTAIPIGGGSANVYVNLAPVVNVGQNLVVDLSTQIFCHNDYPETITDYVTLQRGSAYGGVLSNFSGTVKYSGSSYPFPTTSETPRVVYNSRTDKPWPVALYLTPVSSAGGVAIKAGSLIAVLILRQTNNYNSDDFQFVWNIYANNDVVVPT

CNC(=O)c1cc(C(=O)NC)cc(-c2ccc(O[C@H]3O[C@H](CO)[C@@H](O)[C@H](O)[C@@H]3O)c(C)c2)c1 [compound 24]
fold more potent than 23 in HA assay ([1]; comparator 23): 4 fold | change in bladder burdens compared to vehicle (UTI89KAN (UPEC) [2]; [5]): noticeable, but not significant, decrease in bladder burdens | bladder burden at 6 h (UTI89KAN (UPEC) [2]; 50 mg/kg oral): 10^4 CFUs | bladder burden at 12 hours (geometric mean) (UTI89KAN (UPEC) [2]; 50 mg/kg oral): 10^5 | bladder burden 2 h postdosing (UTI89KAN (UPEC) [2]; 50 mg/kg oral, from 10^7 CFUs at 0 h): approximately 10^5 CFUs

CNC(=O)c1cccc(-c2ccc(O[C@H]3O[C@H](COC(C)=O)[C@@H](OC(C)=O)[C@H](OC(C)=O)[C@@H]3OC(C)=O)c(C)c2)c1 [23a, 4′-(2,3,4,6-Tetra-O-acetyl-α-D-mannopyranosyloxy)-N,3′-dimethyl-[1,1′biphenyl]-3-carboxamide]
efficacy compared to 23 as prophylaxis therapy (UTI89KAN (UPEC) [3]): improved efficacy compared to 23 | change in bladder burdens compared to vehicle (UTI89KAN (UPEC) [2]; [5]): similar, but statistically significant, decrease in bladder burdens

CNC(=O)c1cccc(-c2ccc([C@@H](O)[C@H]3O[C@H](CO)[C@@H](O)[C@H](O)[C@@H]3O)c(C)c2)c1 [21R, 4′-[(α-D-Mannopyranosyl)-(R)-hydroxymethyl]-N,3′-dimethyl-[1,1′biphenyl]-3-carboxamide]
bladder burdens relative to untreated mice (UTI89KAN (UPEC) [2]; [5]): three logs lower | change in bladder burdens compared to vehicle (UTI89KAN (UPEC) [2]; [5]): dramatic and significant decrease in CFUs

COC(=O)c1cccc(-c2ccc(N[C@H]3O[C@H](CO)[C@@H](O)[C@H](O)[C@@H]3O)cc2)c1 [compound 2, 4′-(α-D-Mannopyranosylamino)-[1,1′biphenyl]-3-carboxylic Acid Methyl Ester]
binding affinity to FimH relative to 1 [4]: equivalent binding affinity to FimH

COC(=O)c1cccc(-c2ccc(S[C@H]3O[C@H](CO)[C@@H](O)[C@H](O)[C@@H]3O)cc2)c1 [compound 3, 4′-(α-D-Mannopyranosylthio)-[1,1′biphenyl]-3-carboxylic Acid Methyl Ester]
binding affinity to FimH relative to 1 [4]: equivalent binding affinity to FimH

CNC(=O)c1cccc(-c2ccc(O[C@H]3O[C@H](COP(=O)(O)O)[C@@H](O)[C@H](O)[C@@H]3O)c(C)c2)c1 [23b, 4′-(6-Dihydrogen Phosphate-α-D-mannopyranosyloxy)-N,3′-dimethyl-[1,1′biphenyl]-3-carboxamide]
efficacy compared to 23 as prophylaxis therapy (UTI89KAN (UPEC) [3]): improved efficacy compared to 23

CNC(=O)c1cccc(-c2ccc(C[C@H]3O[C@H](CO)[C@@H](O)[C@H](O)[C@@H]3O)c(C)c2)c1 [compound 22, 4′-[(α-D-Mannopyranosyl)methyl]-N,3′-dimethyl-[1,1′biphenyl]-3-carboxamide]
fold decrease in activity relative to 23 ([1]; comparator 23): 30 fold

CNC(=O)c1cccc(-c2ccc([C@H](O)[C@H]3O[C@H](CO)[C@@H](O)[C@H](O)[C@@H]3O)cc2)c1 [6S, 4′-[(α-D-Mannopyranosyl)-(S)-hydroxymethyl]-N-methyl-[1,1′biphenyl]-3-carboxamide]
fold less potency in the HA assay than 5 ([1]; comparator 5): 25 fold

CNC(=O)c1cccc(-c2ccc(O[C@H]3O[C@H](COC(=O)CN(C)C)[C@@H](O)[C@H](O)[C@@H]3O)c(C)c2)c1 [23c, 4′-[6-O-(N,N-Dimethylaminoacetyl)-α-D-mannopyranosyloxy]-N,3′-dimethyl-[1,1′biphenyl]-3-carboxamide]
efficacy compared to 23 as prophylaxis therapy (UTI89KAN (UPEC) [3]): did not show enhanced efficacy
